Activity calls are given as the source filed them. The calls are words filed in the database; no cut-off is given here.
Experiments:
HCT-116 [1] = test: Cytotoxicity against human HCT116 cells incubated for 72 hrs by MTT assay; type: functional; settings: HCT-116, 72 h
How it was run: (§1)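 MTT assay. Cells seeded at 5 × 10³/well and grown 24 h at 37 °C, 5% CO₂. Compounds added at several concentrations in triplicate wells, with 0.1% DMSO control, for 72 h. MTT then added for 4 h, formazan dissolved in DMSO, and absorbance read at 570 nm. GI₅₀ by Logit method; three experiments.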

A549 = test: Cytotoxicity against human A549 cells incubated for 72 hrs by MTT assay; type: functional; settings: A549, 72 h; how it was run: as §1
MDA-MB-435 = test: Cytotoxicity against human MDA-MB-435 cells incubated for 72 hrs by MTT assay; type: functional; settings: MDA-MB-435, 72 h; how it was run: as §1
[2] = target: T1, DNA topoisomerase 1 (Homo sapiens) (UniProt P11387); test: Inhibition of Top1 assessed as suppression of supercoiled pBR322 DNA relaxation measuring appearance of short DNA fragments at 100 uM incubated for 15 mins by electrophoresis method
T1 sequence (whole entry): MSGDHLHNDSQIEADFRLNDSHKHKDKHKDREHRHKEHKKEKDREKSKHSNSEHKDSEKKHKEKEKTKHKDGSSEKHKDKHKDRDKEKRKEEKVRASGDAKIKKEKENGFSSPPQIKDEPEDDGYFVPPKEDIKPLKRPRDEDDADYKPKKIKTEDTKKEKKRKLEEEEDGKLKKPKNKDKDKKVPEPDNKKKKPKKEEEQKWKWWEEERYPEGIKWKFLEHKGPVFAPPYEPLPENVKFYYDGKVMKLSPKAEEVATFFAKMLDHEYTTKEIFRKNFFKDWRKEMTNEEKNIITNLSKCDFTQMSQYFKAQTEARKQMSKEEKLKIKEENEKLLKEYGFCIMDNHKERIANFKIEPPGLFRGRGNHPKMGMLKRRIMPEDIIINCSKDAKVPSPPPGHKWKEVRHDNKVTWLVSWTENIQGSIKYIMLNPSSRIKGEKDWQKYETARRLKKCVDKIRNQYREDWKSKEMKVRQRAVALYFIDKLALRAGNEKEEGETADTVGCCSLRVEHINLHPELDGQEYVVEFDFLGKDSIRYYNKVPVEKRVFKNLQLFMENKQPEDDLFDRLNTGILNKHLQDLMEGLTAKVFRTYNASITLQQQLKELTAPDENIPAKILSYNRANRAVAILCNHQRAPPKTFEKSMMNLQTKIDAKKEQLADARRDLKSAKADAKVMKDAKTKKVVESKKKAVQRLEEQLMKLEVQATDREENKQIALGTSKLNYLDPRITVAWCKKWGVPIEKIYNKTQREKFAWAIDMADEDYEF

[3] = target: DNA topoisomerase 2-alpha (Homo sapiens) (UniProt P11388); test: Inhibition of human Top2alpha assessed as suppression of supercoiled pBR322 DNA relaxation at 50 uM incubated for 30 mins by electrophoresis method
[4] = target: DNA topoisomerase 2-alpha (Homo sapiens) (UniProt P11388); test: Inhibition of human Top2alpha assessed as stabilization of Top2-pBr322 DNA cleavage complex measuring linear DNA formation at 100 uM incubated for 20 mins by electrophoresis method
How it was run: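 Top2α drug screening kit with 8 units hTop2α and pBR322 plasmid. After reaction, proteinase K (200 μg/mL final) 20 min at 50 °C. Electrophoresis in TAE with 0.5 μg/mL ethidium bromide to resolve nicked, linear, relaxed and supercoiled forms.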

Nucleic Acid [5] = test: Binding affinity at calf thymus DNA at 50 uM after 20 mins by UV/vis absorbance titration based assay; type: nucleic-acid assay; settings: Bos taurus
How it was run: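 ct-DNA in DPBS pH 7.4, concentration set by A260 (13200 M⁻¹/cm per bp). Compounds at 50 μM in DPBS with 1% DMSO, with or without ct-DNA 0−100 μM. After 20 min equilibration at room temperature, absorption spectra recorded over 220−400 nm in a microplate reader. Hypochromic or bathochromic shifts taken as the sign of binding.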

Nucleic Acid [6] = test: Binding affinity at calf thymus DNA minor groove assessed as displacement of Hoechst 33258 dye incubated for 20 mins by microplate reader based assay; type: nucleic-acid assay; settings: Bos taurus
[7] = target: T1, DNA topoisomerase 1 (Homo sapiens); test: Inhibition of Top1 assessed as stabilization of Top1-pUC19 DNA cleavage complex measuring increase of nicked DNA at 100 uM incubated for 15 mins by electrophoresis method
Nucleic Acid [8] = test: Induction of DNA intercalation in Escherichia coli pBR322 DNA assessed as induction of supercoiled DNA at 100 uM incubated for 15 mins by electrophoresis based Top1 unwinding assay; type: nucleic-acid assay
Mus musculus = test: Toxicity in BALB/C nude mouse xenografted with human HCT116 cells assessed as reduction in body weight at 2 mg/kg, ip administered as a single dose on 17th day and measured on 30 to 33 days post implantation; type: organism-based, HCT-116; parameters: dose 2 mg/kg, route intraperitoneal; settings: in vivo
How it was run: (§2)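 Cells implanted subcutaneously in right axilla of nude mice; dosing began at tumor volume about 100−300 mm³ (day 17). Randomized, six mice per treatment group and eight controls; ip injection. Tumor volume by caliper, TV = 1/2 × a × b², with body weight every 4 days. Mice sacrificed day 30−33 and tumors removed. Mean SEM, Student's t test versus control.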

HCT-116 [9] = test: Antitumor activity against human HCT116 cells xenografted in BALB/C nude mouse assessed as tumor growth inhibition at 2 mg/kg, ip administered as a single dose on 17th day and measured on 30 to 33 days post implantation; type: functional, organism-based; parameters: dose 2 mg/kg; how it was run: as §2

Chain of DNA topoisomerase 2-alpha (Homo sapiens) (P11388 whole entry): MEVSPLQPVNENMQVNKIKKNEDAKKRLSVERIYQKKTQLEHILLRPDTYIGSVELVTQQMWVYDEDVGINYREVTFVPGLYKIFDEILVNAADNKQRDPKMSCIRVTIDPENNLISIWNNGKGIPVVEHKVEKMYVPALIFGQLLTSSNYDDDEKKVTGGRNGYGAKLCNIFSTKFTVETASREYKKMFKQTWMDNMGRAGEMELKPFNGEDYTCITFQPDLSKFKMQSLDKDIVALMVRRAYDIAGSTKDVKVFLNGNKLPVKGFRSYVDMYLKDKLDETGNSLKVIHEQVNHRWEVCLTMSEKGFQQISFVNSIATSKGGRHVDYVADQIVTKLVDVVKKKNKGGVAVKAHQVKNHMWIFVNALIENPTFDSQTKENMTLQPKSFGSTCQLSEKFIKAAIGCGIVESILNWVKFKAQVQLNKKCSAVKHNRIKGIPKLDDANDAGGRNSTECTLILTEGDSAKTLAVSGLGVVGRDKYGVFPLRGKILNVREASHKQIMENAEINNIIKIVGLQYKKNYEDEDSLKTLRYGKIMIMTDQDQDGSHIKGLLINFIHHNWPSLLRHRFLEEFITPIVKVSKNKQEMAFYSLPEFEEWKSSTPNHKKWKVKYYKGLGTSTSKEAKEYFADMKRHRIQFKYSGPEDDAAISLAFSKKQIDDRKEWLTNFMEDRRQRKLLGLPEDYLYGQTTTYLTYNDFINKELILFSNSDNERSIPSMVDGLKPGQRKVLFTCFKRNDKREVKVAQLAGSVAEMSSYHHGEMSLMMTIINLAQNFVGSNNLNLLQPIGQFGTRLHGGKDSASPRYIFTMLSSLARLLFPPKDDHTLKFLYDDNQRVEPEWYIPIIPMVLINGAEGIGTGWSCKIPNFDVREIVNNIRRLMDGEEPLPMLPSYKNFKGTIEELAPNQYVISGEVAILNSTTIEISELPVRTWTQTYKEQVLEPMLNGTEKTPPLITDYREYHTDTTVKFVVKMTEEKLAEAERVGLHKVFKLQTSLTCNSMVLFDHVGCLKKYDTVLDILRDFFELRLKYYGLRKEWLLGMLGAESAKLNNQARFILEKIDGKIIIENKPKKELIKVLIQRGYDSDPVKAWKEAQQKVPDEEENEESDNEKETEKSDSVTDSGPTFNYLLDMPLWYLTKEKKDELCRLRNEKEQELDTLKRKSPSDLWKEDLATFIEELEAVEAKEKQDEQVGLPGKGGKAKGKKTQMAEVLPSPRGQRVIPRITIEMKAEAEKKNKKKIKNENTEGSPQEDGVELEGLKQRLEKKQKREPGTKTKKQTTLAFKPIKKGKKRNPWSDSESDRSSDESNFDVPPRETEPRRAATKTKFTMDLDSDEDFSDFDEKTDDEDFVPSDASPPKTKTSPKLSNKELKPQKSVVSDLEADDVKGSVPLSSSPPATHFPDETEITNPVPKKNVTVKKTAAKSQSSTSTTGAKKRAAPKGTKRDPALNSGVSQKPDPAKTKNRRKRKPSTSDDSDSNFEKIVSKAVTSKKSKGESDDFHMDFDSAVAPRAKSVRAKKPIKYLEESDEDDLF

Row | Structure (SMILES) | GI50 (HCT-116 [1]) | GI50 (A549) | GI50 (MDA-MB-435) | other results
1 | Cc1cccc2c1N(C)C1c3[nH]c4ccccc4c3CCN1C2=O (configuration not stated) | 0.011 µM | 0.23 µM | 0.084 µM | inhibition [2]: Active
2 | COc1ccc2[nH]c3c(c2c1)CCN1C(=O)c2cc(N)ccc2N(C)C31 (configuration not stated) | 6.6 µM | 62 µM | 12 µM | inhibition [3]: Active
3 | CN1c2cccc(O)c2C(=O)N2CCc3c([nH]c4ccc(O)cc34)C21 (configuration not stated) | 0.009 µM | 0.23 µM | 0.013 µM | inhibition [4]: inactive; Activity (Nucleic Acid [5]): inactive; Activity (Nucleic Acid [6]): inactive; inhibition [7]: Active; Activity (Nucleic Acid [8]): inactive; inhibition [2]: Active
4 | CN1c2ccccc2C(=O)N2CCc3c([nH]c4ccc([N+](=O)[O-])cc34)C21 (configuration not stated) | > 200 µM | > 200 µM | > 200 µM | –
5 | COc1ccc2c(c1)C(=O)N1CCc3c([nH]c4ccccc34)C1N2C (configuration not stated) | 1.25 µM | 0.94 µM | 0.29 µM | –
6 | COc1cccc2c1C(=O)N1CCc3c([nH]c4ccccc34)C1N2C (configuration not stated) | 19.7 µM | 128 µM | 22.3 µM | –
7 | CN1c2ccccc2C(=O)N2CCc3c([nH]c4ccc(Cl)cc34)C21 (configuration not stated) | > 200 µM | > 200 µM | > 200 µM | –
8 | CC[C@@]1(O)C(=O)OCc2c1cc1n(c2=O)Cc2cc3c(CN(C)C)c(O)ccc3nc2-1 [TOPOTECAN] | 0.4 µM | 3.96 µM | 0.034 µM | –
9 | CN1c2ccc(O)cc2C(=O)N2CCc3c([nH]c4ccc(O)cc34)C21 (configuration not stated) | 0.007 µM | 0.75 µM | 0.003 µM | inhibition [3]: Active; Activity (Mus musculus): Toxic; inhibition [4]: inactive; Activity (Nucleic Acid [5]): inactive; TGI (HCT-116 [9]): Active; Activity (Nucleic Acid [6]): inactive; inhibition [7]: Active; Activity (Nucleic Acid [8]): inactive; inhibition [2]: Active
10 | COc1ccc2[nH]c3c(c2c1)CCN1C(=O)c2cc(F)ccc2NC31 (configuration not stated) | 26.7 µM | 60.1 µM | 18.5 µM | –
11 | Cc1ccc2c(c1)c1c(n2C(=O)c2ccc(Cl)cc2)C2N(CC1)C(=O)c1ccccc1N2C (configuration not stated) | 11.4 µM | > 200 µM | 1.14 µM | –
12 | CCCOc1ccc2[nH]c3c(c2c1)CCN1C(=O)c2ccccc2N(C)C31 (configuration not stated) | 8.05 µM | > 200 µM | 3.07 µM | –
13 | CN1c2ccccc2C(=O)N2CCc3c([nH]c4ccc(OC(=O)C5CC5)cc34)C21 (configuration not stated) | 0.01 µM | 1.9 µM | 0.08 µM | –
14 | CN1c2ccc(O)cc2C(=O)N2CCc3c([nH]c4ccccc34)C21 (configuration not stated) | 0.013 µM | > 200 µM | < 0.003 µM | inhibition [3]: inactive; inhibition [2]: Active
15 | CN1c2cccc(O)c2C(=O)N2CCc3c([nH]c4ccccc34)C21 (configuration not stated) | 2.14 µM | 62.4 µM | 0.24 µM | inhibition [3]: Active; inhibition [2]: Active
16 | CN1c2ccccc2C(=O)N2CCc3c(n(C(=O)c4ccc(Cl)cc4)c4ccc(Br)cc34)C21 (configuration not stated) | 19.7 µM | 22.5 µM | 38.7 µM | –
17 | O=C1c2ccccc2OC2c3[nH]c4ccccc4c3CCN12 (configuration not stated) | 3.03 µM | 2.4 µM | 3.13 µM | –
18 | COc1ccc2c(c1)C(=O)N1CCc3c([nH]c4ccc(OC)cc34)C1N2C (configuration not stated) | 0.033 µM | > 200 µM | 9.8 µM | –
19 | CN1c2ccccc2C(=O)N2CCc3c(n(C(=O)c4ccc(Cl)cc4)c4ccc(O)cc34)C21 (configuration not stated) | 0.05 µM | 26.6 µM | < 0.002 µM | –

Row | Structure (SMILES) | GI50 (HCT-116 [1]) | GI50 (A549) | GI50 (MDA-MB-435) | other results
20 | COc1ccc2c(c1)C(=O)N1CCc3c([nH]c4ccc(O)cc34)C1N2C (configuration not stated) | 0.07 µM | 1.6 µM | 0.66 µM | –
21 | COc1cc([C@@H]2c3cc4c(cc3[C@@H](O[C@@H]3O[C@@H]5CO[C@@H](C)O[C@H]5[C@H](O)[C@H]3O)[C@H]3COC(=O)[C@H]23)OCO4)cc(OC)c1O | – | – | – | inhibition [3]: Active; inhibition [4]: Active
22 | CN1c2ccccc2C(=O)N2CCc3c(n(C(=O)c4ccc(Cl)cc4)c4ccc(Cl)cc34)C21 (configuration not stated) | > 200 µM | > 200 µM | 72.7 µM | –
23 | COc1ccc2c(c1)C(=O)N1CCc3c(n(C(=O)c4ccc(Cl)cc4)c4ccccc34)C1N2C (configuration not stated) | 88.7 µM | > 200 µM | 184 µM | –
24 | CN1c2ccccc2C(=O)N2CCc3c([nH]c4ccc(OCc5ccccc5)cc34)C21 (configuration not stated) | > 200 µM | > 200 µM | 41.2 µM | –
25 | CC(=O)Nc1ccc2c(c1)C(=O)N1CCc3c([nH]c4ccccc34)C1N2C (configuration not stated) | 70.5 µM | > 200 µM | 59.1 µM | –
26 | COc1ccc2[nH]c3c(c2c1)CCN1C(=O)c2cc(Cl)ccc2N(C)C31 (configuration not stated) | 0.004 µM | 13 µM | 2 µM | –
27 | CN1c2ccc(N)cc2C(=O)N2CCc3c([nH]c4ccccc34)C21 (configuration not stated) | 8.92 µM | > 200 µM | 0.15 µM | inhibition [2]: Active
28 | CCc1c2c(nc3ccc(OC(=O)N4CCC(N5CCCCC5)CC4)cc13)-c1cc3c(c(=O)n1C2)COC(=O)[C@]3(O)CC [IRINOTECAN] | 7.1 µM | 5 µM | 12.2 µM | –
29 | CN1c2ccccc2CN2CCc3c([nH]c4ccccc34)C21 (configuration not stated) | > 200 µM | > 200 µM | 16.2 µM | –
30 | O=c1c2cc(F)ccc2nc2n1CCc1c-2[nH]c2ccccc12 | 20 µM | 47.2 µM | 15.9 µM | –
31 | COc1ccc2c(c1)c1c(n2C(=O)c2ccc(Cl)cc2)C2N(CC1)C(=O)c1ccccc1N2C (configuration not stated) | 71 µM | 87.2 µM | 11.8 µM | –
32 | COc1ccc2[nH]c3c(c2c1)CCN1C(=O)c2ccccc2N(C)C31 (configuration not stated) | > 200 µM | > 200 µM | 8.97 µM | –
33 | CN1c2ccc(Br)cc2C(=O)N2CCc3c([nH]c4ccccc34)C21 (configuration not stated) | 14.1 µM | 14.5 µM | 1.5 µM | –
34 | CN1c2ccccc2C(=S)N2CCc3c([nH]c4ccccc34)C21 (configuration not stated) | 46.5 µM | 90.7 µM | 12.2 µM | –
35 | CN1c2ccc(I)cc2C(=O)N2CCc3c([nH]c4ccccc34)C21 (configuration not stated) | > 200 µM | > 200 µM | 2.94 µM | –
36 | Cc1ccc2[nH]c3c(c2c1)CCN1C(=O)c2ccccc2N(C)C31 (configuration not stated) | > 200 µM | > 200 µM | > 200 µM | –
37 | CCOc1ccc2[nH]c3c(c2c1)CCN1C(=O)c2ccccc2N(C)C31 (configuration not stated) | 19.2 µM | > 200 µM | 5.93 µM | –
